The test system of series [1] is NCI-H1975. As to the kind of experiment: Antiproliferative activity against human NCI-H1975 cells at 5 uM after 72 hrs by MTT assay. The format is functional, cell-based. The essentials:
(§1)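 Single-concentration screen at 5 μM. Cells seeded at 3000 per well, cultured overnight, treated 72 h. MTT (5 mg/mL stock) added for 4 h, formazan dissolved in DMSO, absorbance at 490 nm. Growth inhibition rate = [1 − A treated/A control]×100%.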

Series [2] relates to NCI-H460. As to the kind of experiment: Antiproliferative activity against human NCI-H460 cells at 5 uM after 72 hrs by MTT assay. Format: functional, cell-based. The essentials: as §1
Series [3] is described as follows: (§2) Acute toxicity in BALB/c mouse assessed as mortality at 500 mg/kg, ip administered as single dose on day 1 measured during 14 days. The conditions noted are these: BALB/c, in vivo. The format is organism-based. The essentials: (§3)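 Male wild-type BALB/c mice (26-33 g), randomised into groups of n=6 (vehicle, reference agent, test). Single intraperitoneal injection at 500 mg/kg on the first day only. Housed on a 12 h light-dark cycle at 25 °C with free water and diet. Deaths recorded over 14 days, then all animals euthanised.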

In series [4] the test system is NCI-H460. Kind of series: Antiproliferative activity against human NCI-H460 cells after 72 hrs by MTT assay. The format is functional, cell-based. The conditions noted are these: NCI-H460, 72 h. The essentials: (§4)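 Cells seeded at 3000 per well, cultured overnight, then exposed to compounds for 72 h at 37 °C, 5% CO2. MTT (5 mg/mL stock) added for 4 h, formazan dissolved in DMSO, absorbance read at 490 nm. Inhibition calculated as [1 − A treated/A control]×100%, and IC50 derived from the inhibition data. Mean ± SEM of three independent experiments.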

Series [5] relates to NCI-H1975. As to the kind of experiment: Antiproliferative activity against human NCI-H1975 cells after 72 hrs by MTT assay. The conditions noted are these: NCI-H1975, 72 h. The format is functional, cell-based. The essentials: as §4
Series [6] deals with A549. Kind of series: Antiproliferative activity against human A549 cells after 72 hrs by MTT assay. Format: functional, cell-based. The conditions noted are these: A549, 72 h. The essentials:
as §4

Series [7] concerns A549. Kind of series: Antiproliferative activity against human A549 cells at 5 uM after 72 hrs by MTT assay. Format: functional, cell-based. The essentials: as §1
Series [8] has as its system NCI-H460. As to the kind of experiment: Inhibition of colony formation in human NCI-H460 cells after 12 hrs by crystal violet staining-based assay. Format: functional, cell-based. The essentials:
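Cells seeded at 1000 per well and grown overnight. Exposed to compounds at 1.25, 2.5 and 5 μM for 12 h, then switched to normal medium for about 8 days. Colonies stained with crystal violet and photographed.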

Series [9] concerns NCI-H460. Kind of series: Induction of pyroptosis in human NCI-H460 cells pretreated with 20 mM NAC for 4 hrs followed by compound addition assessed as at 20 uM after 24 hrs by bright field microscopic analysis. The format is functional, cell-based. The essentials:
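Cells plated at 300,000/well, pretreated with NAC (20 mM) for 4 h, then given compound at 20 μM for 24 h. Pyroptotic morphology recorded by bright-field microscopic imaging, with DMSO-treated cells as control.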

Series [10] relates to NCI-H460. As to the kind of experiment: Inhibition of colony formation in human NCI-H460 cells preincubated with 5 mM NAC for 1 hr followed by compound addition at 5 uM after 12 hrs by crystal violet staining-based assay. Format: functional, cell-based. The essentials: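 Cells pre-incubated with 5 mM NAC for 1 h, then exposed to compound at 5 μM for 12 h. Medium replaced with fresh medium and colonies grown about 8 days. Colonies stained with crystal violet and imaged.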

Series [11] relates to NCI-H460. As to the kind of experiment: Induction of pyroptosis in human NCI-H460 cells assessed as cytoplasmic swelling at 20 uM after 19 to 24 hrs by bright field microscopic analysis. Format: functional, cell-based. The essentials: (§5)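 Cells plated at 300,000/well 24 h before stimulation, then exposed to compound at 20 μM for 19 and 24 h. Cisplatin (20 μg/mL, 24 h) run alongside, with DMSO-treated cells as control. Morphology recorded by static bright-field microscopy.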

For series [12], the system named is NCI-H460. As to the kind of experiment: Antiproliferative activity against human NCI-H460 cells at 5 uM after 12 to 72 hrs by MTT assay. The format is functional, cell-based. The conditions noted are these: TDE = time-dependent effect. The essentials:
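Time course at 5 μM, with exposures of 12, 24, 48 and 72 h. Cells seeded at 3000 per well after overnight attachment. Viability read by MTT (5 mg/mL stock, 4 h), formazan dissolved in DMSO, absorbance at 490 nm.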

Series [13] has as its system NCI-H460. Kind of series: Induction of intracellular ROS accumulation in human NCI-H460 cells at 10 uM after 3 to 24 hrs by DCFH-DA staining-based flow cytometric analysis. Format: functional, cell-based. The essentials: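 Cells plated at 300,000/well for 24 h, then treated at 10 μM for 3, 6, 12 and 24 h. Switched to serum-free medium and loaded with DCFH-DA (10 μM) for 30 min at 37 °C in the dark. Cells collected and analysed by flow cytometry.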

For series [14], the system named is NCI-H460. As to the kind of experiment: Induction of pyroptosis in human NCI-H460 cells assessed as release of cellular content at 20 uM after 19 to 24 hrs by bright field microscopic analysis. The format is functional, cell-based. The essentials:
as §5

Series [15] relates to NCI-H460. Kind of series: Induction of pyroptosis in human NCI-H460 cells assessed as reduction in pro-caspase-3 protein expression at 5 uM by Western blot analysis. Format: functional, cell-based. The conditions noted are these: TDE = time-dependent effect.
Series [16] has as its system NCI-H460. Kind of series: Antiproliferative activity against human NCI-H460 cells assessed as reduction in cell viability preincubated with 5 mM NAC for 1 hr followed by compound addition at 5 uM after 48 hrs by MTT assay. The format is functional, cell-based. The essentials: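 Cells pre-incubated with 5 mM NAC for 1 h, then exposed to compound at 5 μM for 48 h. Viability read by MTT at 490 nm after formazan solubilisation in DMSO. Groups compared against compound-only and NAC-only treatments.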

The test system of series [17] is Mus musculus. Described as §2. Format: organism-based. The conditions noted are these: in vivo, 336 h. The essentials:
as §3

The subject of series [18] is NCI-H460. Kind of series: Induction of intracellular ROS accumulation in human NCI-H460 cells pre-treated with 5 mM NAC for 1 hr followed by compound addition at 10 uM for 3 hrs by DCFH-DA staining-based flow cytometric analysis. The format is functional, cell-based. The essentials:
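Cells plated at 300,000/well for 24 h, pretreated with 5 mM NAC for 1 h, then given compound at 10 μM for 3 h. Loaded with DCFH-DA (10 μM) for 30 min at 37 °C in the dark in serum-free medium. Read by flow cytometry.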

The test system of series [19] is NCI-H460. As to the kind of experiment: Induction of pyroptosis in human NCI-H460 cells at 20 uM assessed as loss of osmotic potential at 20 uM after 19 to 24 hrs by bright field microscopic analysis. Format: functional, cell-based. The essentials: as §5

Activity calls are given as the source filed them. The calls are words filed in the database; no cut-off is given here.

The text below walks through data of ChEMBL document CHEMBL4261590, “Design, synthesis, and evaluation of chalcone analogues incorporate α,β-Unsaturated ketone functionality as anti-lung cancer agents via evoking ROS to induce pyroptosis” (Eur J Med Chem, 2018).

As for `C=CC(=O)Nc1ccc(C(=O)/C=C/c2ccccc2)cc1`, the result in series [1] and in [2] was Active.

For the compound `C=CC(=O)Nc1ccc(C(=O)/C=C/c2cccc(Cl)c2Cl)cc1`, the result in series [1] and in series [2] was Active.

As to `C=CC(=O)Nc1ccc(C(=O)/C=C/c2cccc(OC)c2OC)cc1`, the outcome in [1] and in series [2] was Active.

In the case of `O=C1/C(=C/c2ccccc2F)CNC/C1=C\c1ccccc1F`, the mortality at 336 h in [3] was determined as 33.3%.

`COc1cc(O)c(CC=C(C)C)c(O)c1C(=O)/C=C/c1ccc(O)cc1` [XANTHOHUMOL]: the results for the IC50 in series [4], in [5] and in series [6] were 7.5 µM, 13 µM and 11.9 µM, respectively.

Regarding `C=CC(=O)Nc1ccc(C(=O)/C=C/c2ccc(N(C)C)cc2)cc1`, the outcome in series [1] and in series [2] was Active. Besides, the outcome in [7] was inactive.

As to `Nc1ccc(C(=O)/C=C/c2ccccc2Cl)cc1`, the result in [1], in [7] and in [2] was Active.

In the case of `C=CC(=O)Nc1ccc(C(=O)/C=C/c2ccccc2Cl)cc1`, the inhibition result in series [8] is “Dose-dependent effect”. Further, the result in series [1], in series [7], in series [11], in [13], in series [14] and in [2] was Active. Also, the outcome in series [19] was Active. Further, the result in series [9], in series [16] and in series [18] was inactive. Further, the inhibition result in [10] was “inactive”. Also, the Activity entry in series [12] is “Tde”; in [15], “Tde”; in series [17] it was “Non-Toxic”. In addition, the IC50 came to 2.3 µM in series [4], 5.7 µM in series [5] and 3.2 µM in series [6].

Turning to `C=CC(=O)Nc1ccc(C(=O)/C=C/c2ccc(F)c(F)c2)cc1`, the outcome in series [1] and in [2] was Active. The result in [7] was inactive.

In the case of `C=CC(=O)Nc1ccc(C(=O)/C=C/c2ccc(OC)cc2)cc1`, the outcome in series [1] and in series [2] was Active. Further, the result in [7] was inactive.

As to `C=CC(=O)Nc1ccc(C(=O)/C=C/c2cc(OC)c(OC)c(OC)c2)cc1`, the inhibition result in series [8] is “Dose-dependent effect”. Besides, the outcome in [1] and in series [2] was Active. In addition, the Activity entry in [12] was “Tde”. Besides, the IC50 was 2 µM in series [4], 5.4 µM in [5] and 4 µM in [6].

`C=CC(=O)Nc1ccc(C(=O)/C=C/c2ccccc2F)cc1`: the outcome in series [1] and in series [2] was Active.

Take `C=CC(=O)Nc1ccc(C(=O)/C=C/c2ccc(Cl)cc2Cl)cc1`: the outcome in series [1] and in [2] was Active.

On to `C=CC(=O)Nc1ccc(C(C)=O)cc1`, for which the result in series [1], in [7] and in series [2] was Active.

Regarding `C=CC(=O)Nc1ccc(C(=O)/C=C/c2ccc(Cl)c(Cl)c2)cc1`, the result in [1] and in [2] was Active. The outcome in series [7] was inactive.

Take `C=CC(=O)Nc1ccc(C(=O)/C=C/c2ccc(OC)c(OC)c2)cc1`: the result in [1] and in [2] was Active. Further, in series [7], the result was inactive.

In the case of `C=CC(=O)Nc1ccc(C(=O)/C=C/c2cc(OC)ccc2OC)cc1`, the outcome in series [1] and in [2] was Active.

Regarding `C=CC(=O)Nc1ccc(C(=O)/C=C/c2c(F)cccc2F)cc1`, the outcome in [1] and in series [2] was Active.

`C=CC(=O)Nc1ccc(C(=O)/C=C/c2ccccc2C(F)(F)F)cc1`: the outcome in series [1], in series [7] and in series [2] was Active.

Consider `C=CC(=O)Nc1ccc(C(=O)/C=C/c2ccccc2Br)cc1`, for which, in [8], the inhibition result was “Dose-dependent effect”. The result in [1] and in series [2] was Active. Moreover, the Activity entry in [12] was “Tde”. Further, the IC50 in [4] came to 2.2 µM; in [5] it was 5.2 µM; in series [6] it was 4.4 µM.

`C=CC(=O)Nc1ccc(C(=O)/C=C/c2cccc(F)c2)cc1`: the outcome in series [1] and in series [2] was Active.

In the case of `C=CC(=O)Nc1ccc(C(=O)/C=C/c2ccc(Cl)cc2)cc1`, the result in series [1] and in [2] was Active. Also, in series [7], the result was inactive.

As for `C=CC(=O)Nc1ccc(C(=O)/C=C/c2cc(OC)ccc2F)cc1`, the result in series [1] and in series [2] was Active.
